b-catenin transl: beta-catenin nuclear translocation modulation; nuclear translocation activity, % at 5 µM; actives 0.3% (n = 190,000); HeLa beta-catenin nuclear translocation, immunofluorescence imaging;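 active = nuclear translocation activity above 50% at 5 µM, with a well cell count of 50 or more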;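 note: per-cell ratio of nuclear to cytoplasmic median beta-catenin stain intensity; plate controls were DMSO negative control for no effect and GSK-3 inhibitor IX positive control for full effect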
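Technique: fluorescence imaging of beta-catenin antibody stain plus DAPI / Material: human HeLa cell line / Incubation: compound treatment 24 h, 37°C, 5% CO2 / Read-out basis: % activation of per-cell nuclear versus cytoplasmic median beta-catenin signal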
HMGR II inh: blocks class II HMG-CoA reductase of Enterococcus faecalis | purified E. faecalis HMGR, NADPH absorbance 340 nm kinetic | inhibition, % at 10 µM | actives 0.41% (n = 190,000);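 active = inhibition above a set limit, the median over all tested compounds plus 3 SD, cut at about 9.5% in these data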;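 note: enzyme runs in reverse so mevalonate oxidation gives rising NADPH absorbance; 0% = complete reaction with DMSO and 100% = background rate lacking mevalonate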
BB579 growth dn: yeast BB579 growth reduction in restrictive medium; inhibition, % at 10 µM; S. cerevisiae BB579 growth, OD615, 48 h; actives 0.51% (n = 140,000);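 active = inhibition above a set limit, 3 SD over the mean compound inhibition, cut at about 44% in these data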
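test system = yeast BB579 (DeaD) | buffer or medium = restrictive CSMM-D medium | doses = single compound dose of 10 µM, 0.25% DMSO final | times = 4 h preincubation and 48 h exposure at 30 °C | technique = culture absorbance at 615 nm | benchmarks = amphotericin B 10 µg/mL, positive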
MT stabilize HCS: microtubule stabilizers in HeLa cells | % tubulin-high responders, % at 10 µM | actives 0.83% (n = 200,000) | HeLa tubulin immunostaining HCS, 24 h; share of cells brighter than vehicle mean+2SD | AID 2205;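 active = plate Z-score above 3 for both tubulin-high and condensed-nucleus cell shares, with cell loss under 80%, at 10 µM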;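 note: anti alpha tubulin signal scored within the nucleus-defined area of each cell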
Yeast life ext: extends the lifespan of yeast. S. cerevisiae growth with nicotinamide, OD615; deaD strain in restrictive glucose medium. inhibition of the nicotinamide effect, % at 10 µM. actives 0.68% (n = 130,000). AID 775;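 active = inhibition above a set limit, placed 3 SD over the median of all compounds, cut at about 26% in these data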;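 note: 0% = nicotinamide-treated wells and 100% = cells grown without nicotinamide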
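Test system: DeaD-strain S. cerevisiae / Buffer or medium: restrictive glucose medium / Also added: nicotinamide 1.5 mM / Doses: one concentration, 10 µM, DMSO 0.25% / Schedule: 48 h at 30 °C / Signal: OD615 measurement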
RAM network inh: blocks the yeast RAM network. S. cerevisiae dse1pr::URA3 reporter, 5-FOA growth OD615, 2 d; analog-sensitive cbk1-as2 kinase mutant strain. inhibition, % at 50 µM. actives 1.8% (n = 190,000). AID 868;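 active = inhibition above a set limit, 3 SD over mean compound inhibition, cut at about 8.4% in these data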;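 note: 0% = DMSO-only wells with no growth and 100% = 10 µM 1-NA-PP1 full growth; inhibition rescues growth on 5-FOA so higher OD means more RAM inhibition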
Numbers without * were called inactive; . = no result given. The list is not random: actives were taken first. Their share in the collection is about 3.5%.

SMILES | b-catenin transl | HMGR II inh | BB579 growth dn | MT stabilize HCS | Yeast life ext | RAM network inh
CCC(=O)Nc1ccc(C(=O)CSc2nnc(-c3ccccc3F)n2CCc2ccccc2)cc1 | -0.1 | 3.5 | -27.5 | 6.6 | 0.8 | 7.2
CCC(C)(C)n1nnnc1C(c1cc2cccc(C)c2[nH]c1=O)N1CCCC1 (stereo not drawn) | -2.0 | -2.9 | -36.7 | 2.9 | 36.3* | -1.1
CCOC(=O)COc1cccc2c(=O)n(CC(=O)NCc3ccc4c(c3)OCO4)ccc12 | 64.3* | -4.5 | -41.5 | 18.6* | -4.1 | 1.7
CCNC(=S)N/N=C/c1ccc(F)cc1 | -2.1 | 3.4 | . | 5.4 | . | 0.8
COc1ccc(CNC(=O)CN(c2ccc(OC)cc2)S(=O)(=O)c2c(C)nn(C)c2C)cc1 | -2.6 | 4.2 | 1.8 | 2.2 | 2.0 | 1.9
COC(=O)c1cn(NC(=O)Cc2ccccc2Br)c(=O)c2ccccc12 | 3.2 | -1.9 | . | 4.7 | . | 3.1
COc1ccc(C2=Nn3c(nnc3-c3ccco3)SC2)cc1 | . | -0.2 | -52.6 | 9.2 | -16.9 | 4.5
COc1ccccc1/C=C/C(=O)Nc1ccc2c(c1)OCCO2 | 72.8* | -3.2 | -1.2 | 24.4* | -6.8 | 1.5
COC(=O)c1cc(NC(=O)N2c3ccccc3Sc3ccccc32)cc(C(=O)OC)c1 | . | -4.0 | -65.4 | 0.9 | -4.9 | 9.8*
Cc1ccc(Nc2nc(-c3c(C)nc4ccccn34)cs2)cc1 | 111.8* | -3.0 | -36.6 | 16.9* | -8.5 | 0.6
COc1ccc(-n2nnnc2SCC(N)=O)cc1 | . | 1.8 | -37.5 | 2.5 | -0.5 | 0.8
Nc1nc(-c2c(Cl)cccc2Cl)no1 | 2.3 | . | . | . | . | .
CCOC(=O)c1c(-c2ccc(-c3ccccc3)cc2)csc1NC(=O)CCN1CCOCC1 | 0.7 | 2.7 | 94.6* | 4.7 | -8.5 | 1.1
CCOc1ccc(C(=O)NC(=S)Nc2cccc(S(=O)(=O)NC3=NCCC3)c2)cc1 | 24.0 | 0.6 | . | 17.1* | . | 6.2
Cc1ccc(-n2nc(C)c3c2OC(N)=C(C#N)C3c2ccoc2)cc1 (stereo not drawn) | -1.8 | -2.0 | -65.9 | 1.2 | 29.6* | 0.0
Cc1c(NS(=O)(=O)c2ccc(Br)s2)c(=O)n(-c2ccccc2)n1C | -2.8 | 10.4* | -4.8 | 1.9 | 1.1 | 0.0
O=C(CSc1nnc(Cc2cc(=O)[nH]c(=O)[nH]2)n1-c1ccccc1)N1CCCc2ccccc21 | -2.4 | -2.0 | -20.4 | 4.1 | -3.5 | 8.6*
Cc1c(C(=O)NCCSCc2ccccc2)cccc1[N+](=O)[O-] | -0.5 | 4.2 | . | 2.2 | . | -1.2
COCCNC(=O)CCc1nnc(C2(c3ccc(Cl)cc3)CCC2)o1 | 0.3 | 12.9* | . | 2.4 | . | 0.3
O=C(O)CCCNC(=O)CCCn1nnc2ccccc2c1=O | -0.8 | . | . | . | . | .
COC(=O)c1ccc(SCc2cnc(Cl)s2)cc1 | -1.9 | 0.3 | -20.7 | 5.3 | -24.8 | 0.9
CCN1CCN(c2ccc(NC(=O)c3cccc(F)c3)cc2Cl)CC1 | 0.0 | 10.1* | . | 1.6 | . | 0.1
O=C(NC(=S)Nc1ccc2oc(=O)ccc2c1)c1cc2ccccc2o1 | 0.8 | . | . | . | . | .
CCN(CC)c1ccc(NC(=O)c2ccc3c(c2)c(C)c(C)n3C)cc1 | . | -2.1 | . | 14.0* | . | 4.2
CNC(=S)N1CCc2cc(OC)c(OC)cc2C1 | 1.2 | . | . | . | . | .
SMILES | b-catenin transl | HMGR II inh | BB579 growth dn | MT stabilize HCS | Yeast life ext | RAM network inh
COc1ccccc1C(=O)NCc1ccc(-c2nc3ccccc3s2)cc1 | 0.4 | -6.0 | -16.6 | 2.3 | -3.6 | 9.1*
O=C(NC12CC3CC(CC(C3)C1)C2)N1CCN(C(=O)c2ccco2)CC1 | -5.8 | 7.1 | . | 3.8 | . | 2.3
Cc1ccc(-c2cc(C(=O)N3CCCc4ccccc43)no2)cc1 | 1.2 | 2.2 | . | 2.0 | . | 4.2
CSc1ccc(C(=O)C2CCCN(S(=O)(=O)c3c(C)noc3C)C2)cc1 (stereo not drawn) | 0.0 | -1.3 | . | 2.1 | . | 3.0
C/C(CCC(C)C)=N\Nc1cc(C)c2ccccc2n1 | -1.1 | 0.3 | . | 4.3 | . | 0.4
CC(C)(C)C(=O)Nc1cc(S(=O)(=O)Nc2ccc(Cl)cc2)ccc1Cl | 0.0 | -0.2 | -25.4 | 2.5 | 8.0 | 11.2*
O=C(CSc1ccccc1C(=O)O)NCC1CCCCC1 | 0.5 | -8.4 | . | 1.6 | . | 1.3
O=C(Nc1ccc(F)cc1)C1CC(=O)n2cnnc2N1 (stereo not drawn) | -2.9 | 9.7* | . | 4.1 | . | 2.5
CC1(C)Cc2c(sc3ncnc(NNC(=S)NCc4ccccc4)c23)CO1 | -0.3 | -2.7 | -29.2 | 29.4* | 2.2 | 3.0
CCCCCC1CC1C(=O)N/N=C/c1ccc(N(C)C)cc1 (stereo not drawn) | -1.6 | -7.0 | -35.6 | 1.3 | 41.7* | 0.7
COc1ccc(C(=O)OCCOc2ccccc2C(C)=O)c(O)c1 | -0.8 | 1.2 | . | 1.4 | . | 11.3*
COc1ccc(-c2n[nH]c(C)c2-c2ccc(Cl)cc2)c(O)c1 | 0.1 | -4.6 | 100.1* | 5.2 | -16.9 | 0.3
CCOc1ccc(NC(=O)C23CC4CC(C2)CC(c2ccccc2)(C4)C3)cc1 | . | 1.9 | -60.5 | 1.1 | 12.9 | 8.6*
CCN(CC)c1ccc(/C=C(\C#N)C(=O)c2ccc(Br)cc2)cc1 | -0.6 | -1.1 | -31.6 | 9.1 | -0.9 | 9.2*
Oc1c(C(Nc2nc3ccccc3s2)c2ccco2)ccc2cccnc12 (stereo not drawn) | 1.6 | -3.2 | 74.4* | 24.4 | -5.6 | -0.7
COC(=O)c1sc(SC)c(S(=O)(=O)C(C)C)c1N/N=C(\C#N)C(=O)c1ccccc1 | -4.1 | . | . | . | . | .
Cc1cccnc1NC1(C(F)(F)F)N=C2SCCN2C1=O (stereo not drawn) | -0.2 | 1.2 | . | 1.0 | . | 1.0
CCc1nnc(NC(=O)CSc2nccn2-c2cccc(C)c2C)s1 | -0.5 | -1.2 | -9.5 | 19.5* | -6.5 | 0.2
O=c1cnn([C@@H]2O[C@H](CO)[C@@H](O)[C@H]2O)c(=O)[nH]1 | . | -6.8 | 44.3* | 3.0 | 11.8 | 0.0
COc1ccccc1C(=O)N1c2ccccc2Sc2ccccc21 | 14.4 | 0.9 | -21.8 | 10.9* | 18.5 | 3.7
Cc1cc(C)nc(SCC(CSc2nc(C)cc(C)n2)C(=O)O)n1 | 1.9 | 7.2 | . | 3.1 | . | -0.2
O=C(NCC(=O)N(c1ccc(F)cc1)C(C(=O)NC1CCCC1)c1cccnc1)c1cccs1 (stereo not drawn) | -0.4 | -4.7 | . | 2.5 | . | 8.9*
N#CCCCn1c(=O)oc2ccccc21 | 0.5 | 14.9* | . | 2.8 | . | -0.2
